≈ marks a conversion by molar mass, not a printed value. Where a SMILES comes first, the peptide text is derived from it.
Tests used:
[1] = Cytotoxicity against mouse RAW264.7 cells assessed as cell viability at 2 to 64 uM measured after 18 to 24 hrs by MTT assay relative to control; format: cell-based; conditions: RAW264.7 cells, read-out: Activity
Summary of the method: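 MTT assay: RAW264.7 cells seeded at 1.0–2.0×10^4 per well and exposed to peptide (2–64 µM) for 18–24 h at 37 °C in 5% CO2. MTT (0.5 mg/mL) added for 4 h, formazan dissolved in DMSO, read at 570 nm. At least three independent experiments with triplicate wells.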

Escherichia coli [2] = assay: Antibacterial activity against Escherichia coli UB1005 measured after 24 hrs; format: functional; conditions: UB1005, 24 h
Summary of the method: (§1)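 Broth microdilution adapted from NCCLS. Mid-log bacteria were diluted in MHB to a final (0.5–1) × 10^5 CFU mL−1. Peptides were serially diluted in 0.2% BSA and mixed with an equal volume of cells. After 24 h at 37 °C, MIC was read at A492 as the lowest concentration inhibiting 95% of growth. At least three independent experiments, each with three technical replicates.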

[3] = Antibacterial activity against Salmonella pullorum ATCC 7913 measured after 24 hrs; format: functional, Salmonella enterica subsp. enterica serovar Pullorum; conditions: Salmonella enterica, ATCC 7913, 24 h; summary of the method: as §1
Escherichia coli [4] = assay: Antibacterial activity against Escherichia coli K88 measured after 24 hrs; format: functional; conditions: K88, 24 h; summary of the method: as §1
Escherichia coli [5] = assay: Antibacterial activity against Escherichia coli K99 measured after 24 hrs; format: functional; conditions: K99, 24 h; summary of the method: as §1
Escherichia coli [6] = assay: Antibacterial activity against Escherichia coli 078 measured after 24 hrs; format: functional; conditions: Escherichia coli, 078, 24 h; summary of the method: as §1
Staphylococcus aureus [7] = assay: Antibacterial activity against Staphylococcus aureus ATCC 25923 measured after 24 hrs; format: functional; conditions: ATCC 25923, 24 h
Summary of the method: (§2)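 Broth microdilution modified from NCCLS. Mid-log bacteria at (0.5–1) × 10^5 CFU mL−1 in MHB, mixed with peptides serially diluted in 0.2% BSA. Incubated 24 h at 37 °C, read at A492. MIC taken as lowest concentration giving 95% growth inhibition. At least three independent experiments, each with three technical replicates.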

Staphylococcus aureus [8] = assay: Antibacterial activity against Staphylococcus aureus ATCC 29213 measured after 24 hrs; format: functional; conditions: ATCC 29213, 24 h; summary of the method: as §2
Escherichia coli [9] = assay: Antibacterial activity against Escherichia coli ATCC 25922 measured after 18 to 24 hrs in presence of KCl; format: functional
Escherichia coli [10] = assay: Antibacterial activity against Escherichia coli ATCC 25922 measured after 18 to 24 hrs in presence of CaCl2; format: functional
Escherichia coli [11] = assay: Antibacterial activity against Escherichia coli ATCC 25922 measured after 18 to 24 hrs in presence of MgCl2; format: functional
Staphylococcus aureus [12] = assay: Antibacterial activity against Staphylococcus aureus ATCC 29213 measured after 18 to 24 hrs in presence of NaCl; format: functional
Staphylococcus aureus [13] = assay: Antibacterial activity against Staphylococcus aureus ATCC 29213 measured after 18 to 24 hrs in presence of CaCl2; format: functional
Staphylococcus aureus [14] = assay: Antibacterial activity against Staphylococcus aureus ATCC 29213 measured after 18 to 24 hrs in presence of MgCl2; format: functional
Staphylococcus aureus [15] = assay: Antibacterial activity against Staphylococcus aureus ATCC 29213 measured after 18 to 24 hrs in presence of FeCl3; format: functional
Candida albicans [16] = assay: Antifungal activity against Candida albicans cgmcc2.2086 measured after 48 hrs in presence of NaCl by broth microdilution method; format: functional; conditions: cgmcc2.2086, 48 h
Candida albicans [17] = assay: Antifungal activity against Candida albicans cgmcc2.2086 measured after 48 hrs in presence of CaCl by broth microdilution method; format: functional; conditions: cgmcc2.2086, 48 h
Candida albicans [18] = assay: Antifungal activity against Candida albicans cgmcc2.2086 measured after 48 hrs in presence of ZnCl by broth microdilution method; format: functional; conditions: cgmcc2.2086, 48 h
Candida albicans [19] = assay: Antifungal activity against Candida albicans cgmcc2.2086 measured after 48 hrs in presence of NH4Cl by broth microdilution method; format: functional; conditions: cgmcc2.2086, 48 h
[20] = Therapeutic index, ratio of MHC10 for hemolytic activity in human RBC to MIC95 against Escherichia coli ATCC 25922; format: toxicity; conditions: human red blood cells (erythrocytes), pooled result: one value given for 9 cell lines, strains, targets or settings, read-out: TI
Summary of the method: (§3)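 Therapeutic index = MHC divided by MIC. MHC is the lowest concentration giving >10% lysis of human RBC (1 h, 37 °C, 1-128 µM, A576). MIC is 95% growth inhibition by broth microdilution: bacteria in MHB 24 h at 37 °C; Candida in MOPS-buffered RPMI 1640 at (0.5–1) × 10^3 CFU mL−1, 48 h at 28 °C.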

[21] = Therapeutic index, ratio of MHC10 for hemolytic activity in human RBC to MIC95 against methicillin-resistant Staphylococcus aureus ATCC 43300; format: toxicity; conditions: human red blood cells (erythrocytes), read-out: TI; summary of the method: as §3
[22] = Therapeutic index, ratio of MHC10 for hemolytic activity in human RBC to MIC95 against Staphylococcus aureus ATCC 29213; format: toxicity; conditions: human red blood cells (erythrocytes), read-out: TI; summary of the method: as §3
[23] = Therapeutic index, ratio of MHC10 for hemolytic activity in human RBC to MIC95 against Candida tropicalis cgmcc2.1975; format: toxicity; conditions: human red blood cells (erythrocytes), read-out: TI; summary of the method: as §3
[24] = Conformational stability in pH 7.4 sodium phosphate buffer assessed as absorption spectra at minimum dichroic band at 35 uM by CD spectra analysis; format: physicochemical; conditions: pH 7.4, 35 µM
Summary of the method: (§4)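 CD spectra from 190 to 250 nm of peptide at 35 μM in 10 mM PBS, 30 mM SDS micelles or 50% TFE, recorded in a 1.0-mm quartz cell. Ellipticity was converted to mean residue ellipticity. Three independent scans, each averaged over more than 3 runs.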

[25] = Conformational stability in 50% trifluoro-ethyl alcohol assessed as alpha-helical structural propensity by measuring absorption spectra at minimum dichroic band at 35 uM by CD spectra analysis; format: physicochemical; summary of the method: as §4
Escherichia coli [26] = assay: Bactericidal activity against Escherichia coli K88 incubated for 24 hrs followed by replating on agar plate and measured after overnight incubation; format: functional; conditions: K88, 24 h, read-out: MBC>99.9
Summary of the method: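 Mid-log bacteria diluted in MHB to (0.5–1) × 10^5 CFU/mL and mixed 1:1 with peptide serially diluted in 0.2% BSA. After 24 h at 37 °C, 50 μL of each mixture was plated on agar and incubated overnight. MBC taken as the lowest concentration killing >99.9% of cells. At least three independent experiments, each with three technical replicates.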

Molecule | viability at up to 64 µM [1] [%] | MIC95 (Escherichia coli [2]) [µM] | MIC95 [3] [µM] | MIC95 (Escherichia coli [4]) [µM] | MIC95 (Escherichia coli [5]) [µM] | MIC95 (Escherichia coli [6]) [µM] | MIC95 (Staphylococcus aureus [7]) [µM] | MIC95 (Staphylococcus aureus [8]) [µM] | MIC95 (Escherichia coli [9]) [µM] | MIC95 (Escherichia coli [10]) [µM] | MIC95 (Escherichia coli [11]) [µM] | MIC95 (Staphylococcus aureus [12]) [µM] | MIC95 (Staphylococcus aureus [13]) [µM] | MIC95 (Staphylococcus aureus [14]) [µM] | MIC95 (Staphylococcus aureus [15]) [µM] | MIC95 (Candida albicans [16]) [µM] | MIC95 (Candida albicans [17]) [µM] | MIC95 (Candida albicans [18]) [µM] | MIC95 (Candida albicans [19]) [µM] | selectivity ratio [20] | other results
H-AARIILRDRFR-NH2 | 90 to 100 | > 128 | > 128 | > 128 | > 128 | > 128 | > 128 | > 128 | 128 | > 128 | > 128 | > 128 | > 128 | > 128 | > 128 | > 128 | > 128 | > 128 | > 128 | 2 | selectivity ratio [21]: 2; selectivity ratio [22]: 2; selectivity ratio [23]: 2; Wavelength of minimum CD band [24]: 200 nm; Activity [25]: 208 to 222 nm
H-AARIILRNRFR-NH2 | 90 to 100 | 16 | 16 | 32 | 16 | 16 | > 128 | > 128 | 64 | > 128 | 128 | > 128 | > 128 | > 128 | > 128 | > 128 | > 128 | > 128 | > 128 | 9.33 | MBC (Escherichia coli [26]): 64 µM; selectivity ratio [21]: 2; selectivity ratio [22]: 2; selectivity ratio [23]: 2; Wavelength of minimum CD band [24]: 200 nm; Activity [25]: 208 to 222 nm
CC[C@H](C)[C@H](NC(=O)[C@H](CCCCN)NC(=O)[C@H](C)NC(=O)[C@H](C)N)C(=O)N[C@H](C(=O)N[C@@H](CC(C)C)C(=O)N[C@@H](CC(N)=O)C(=O)N1CCC[C@H]1C(=O)N[C@@H](CCCCN)C(=O)N[C@@H](Cc1ccccc1)C(=O)N[C@@H](CCCNC(=N)N)C(=O)N[C@@H](CS)C(=O)N[C@@H](CCCCN)C(=O)N[C@@H](C)C(=O)N[C@@H](C)C(=O)N[C@@H](Cc1ccccc1)C(=O)N[C@@H](CS)C(N)=O)[C@@H](C)CC (H-AAKIILNPKFRCKAAFC-NH2) | 90 to 100 | 64 (≈ 121 µg/mL) | 64 (≈ 121 µg/mL) | 32 (≈ 60.6 µg/mL) | 32 (≈ 60.6 µg/mL) | > 128 | 64 (≈ 121 µg/mL) | > 128 | 32 | > 128 | 64 | > 128 | > 128 | > 128 | > 128 | > 128 | > 128 | > 128 | > 128 | 0.5 | MBC (Escherichia coli [26]): 64 µM (≈ 121 µg/mL); selectivity ratio [21]: 0.3; selectivity ratio [22]: 0.3; selectivity ratio [23]: 0.25; Wavelength of minimum CD band [24]: 200 nm; Stability [25]: Unstable
H-AAKIILNPKFR-NH2 | 90 to 100 | > 128 | > 128 | > 128 | > 128 | > 128 | > 128 | > 128 | 128 | > 128 | > 128 | > 128 | > 128 | > 128 | > 128 | > 128 | > 128 | > 128 | > 128 | 2 | selectivity ratio [21]: 2; selectivity ratio [22]: 2; selectivity ratio [23]: 2; Wavelength of minimum CD band [24]: 200 nm; Stability [25]: Unstable
H-AARIILRPRFR-NH2 | 90 to 100 | 8 | 16 | 16 | 16 | 8 | > 128 | > 128 | 16 | 128 | 64 | > 128 | > 128 | > 128 | > 128 | > 128 | > 128 | > 128 | > 128 | 16 | MBC (Escherichia coli [26]): 32 µM; selectivity ratio [21]: 2; selectivity ratio [22]: 2; selectivity ratio [23]: 2; Wavelength of minimum CD band [24]: 200 nm; Stability [25]: Unstable
